From PubChem BioAssay
Sampled rows, rich in hits. Any-hit rate of the full collection: about 4.3%.
ALR inh = blocks human ALR sulfhydryl oxidase activity | purified ALR, DTT oxidation, H2O2 HRP-luminol luminescence | inhibition, % (concentration not given with the values) | 290,000 tested, 3.8% active | P55789;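 active means mean replicate inhibition above about 79%, with every replicate also reaching it, limit read from the data; inconclusive means only one of the two criteria met; inactive means mean below limit and not every replicate reaching it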
Target sequence (P55789 whole entry, looked up): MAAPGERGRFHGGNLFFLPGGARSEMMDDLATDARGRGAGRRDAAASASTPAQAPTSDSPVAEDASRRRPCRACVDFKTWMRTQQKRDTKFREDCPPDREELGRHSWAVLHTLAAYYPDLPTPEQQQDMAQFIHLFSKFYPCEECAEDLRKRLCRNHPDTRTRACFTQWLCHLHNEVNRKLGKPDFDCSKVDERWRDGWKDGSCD
SUMO HTRF inh = blocks human SUMOylation mediated by UBC9. HTRF SUMOylation assay, SAE1/SAE2 + UBC9, in vitro. 290,000 tested, 0.36% active. inhibition, % at 35 µM. AID 2006; in the data active means inhibition above about 50%, passing the limit was not always enough; inconclusive means no clear call, values can overlap the other calls
Target sequence (P63279 whole entry, looked up): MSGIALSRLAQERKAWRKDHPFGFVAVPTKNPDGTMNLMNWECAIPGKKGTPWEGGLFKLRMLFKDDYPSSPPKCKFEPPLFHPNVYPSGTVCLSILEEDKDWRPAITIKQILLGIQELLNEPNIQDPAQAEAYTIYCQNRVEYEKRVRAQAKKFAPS
UBC13 polyUb = blocks human UBC13 polyubiquitin chain formation; 330,000 tested, 0.47% active; P61088; AID 485273; inhibition, % at 20 µM; TR-FRET; in the data active means inhibition above about 45%, passing the limit was not always enough; inconclusive means no clear call, values can overlap the other calls
Target sequence (P61088 whole entry, looked up): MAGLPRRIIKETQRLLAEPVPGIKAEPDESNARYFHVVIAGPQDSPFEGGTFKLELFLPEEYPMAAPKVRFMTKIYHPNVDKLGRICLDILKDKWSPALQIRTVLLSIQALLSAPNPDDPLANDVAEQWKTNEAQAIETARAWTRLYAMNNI
RBBP9 inh = human RBBP9 hydrolase inhibition; O75884; recombinant RBBP9, FP-Rh probe fluorescence polarization; inhibition, % at 7.94 µM; 220,000 tested, 0.2% active; AID 1515;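 active means inhibition above the campaign mean of all tested compounds plus 3 SD, cut at about 14% in these data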;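 further: plate controls were DMSO wells with RBBP9 for no effect and wells lacking RBBP9 protein for full effect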
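Measured by – fluorescence polarization · Test system – RBBP9 protein · Input – 2.5 µM RBBP9 dispensing solution, before mixing · Measure – percent inhibition from mP, scaled between DMSO and no-protein wells · Benchmarks – DMSO-treated enzyme wells and wells lacking RBBP9 · Times – preincubation 30 min plus labeling 45 min at 25 °C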
PREPL inh = inhibitors of human prolyl oligopeptidase-like enzyme PREPL; inhibition, % at 5.96 µM; 320,000 tested, 0.68% active; recombinant PREPL, fluorescence polarization activity-based probe; in the data active means inhibition above about 43%;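 further: 0% = enzyme with DMSO and 100% = wells lacking enzyme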
Rin1 Abl inh = blocks binding of human Rin1 to Abl; TR-FRET Rin1/Abl binding, biochemical; inhibition, % at 7.35 µM; AID 588664; 360,000 tested, 0.4% active; P00519+Q13671; in the data active means inhibition above about 5%, passing the limit was not always enough
Rin1 Abl conf = confirmation of inhibitors of human Rin1-Abl interaction; shares compounds with Rin1 Abl inh; TR-FRET Rin1-Abl binding, purified proteins; inhibition, % at 7.35 µM; 1,300 tested, 49% active
GFP quencher = quenches GFP fluorescence, counter-screen for Rin1-Abl inhibitors; 1,300 tested, 8.5% active; shares compounds with Rin1 Abl inh; inhibitors/quenchers counterscreen; inhibition, % at 6.75 µM;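 further: ABL1-eGFP fusion protein alone without its partner RIN1-SBP; 0% = protein with vehicle and 100% = wells lacking protein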
GFP quench dose = quenches GFP in dose response, Rin1-Abl counter-screen; shares compounds with Rin1 Abl inh; GFP fluorescence interference/quenching counterscreen; IC50, µM; 230 tested, under 10 active; call rule not given here;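 further: ABL1-eGFP fusion protein alone without its RIN1 binding partner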
An asterisk follows results filed as active; ? = inconclusive; / = not tested or not shown. Unless noted, no stated cut-off is given here; in the data, active means inhibition above about 6.5%; inactive means the rest.

SMILES	ALR inh	SUMO HTRF inh	UBC13 polyUb	RBBP9 inh	PREPL inh	Rin1 Abl inh	Rin1 Abl conf	GFP quencher	others
CCC(C)C(NC(=O)c1ccccc1)C(=O)N1CCN(C(=O)c2ccccc2)CC1 (centres undefined)	/	/	/	/	/	-2.1	/	/
CCOCC(=O)N1CCc2ccccc21	-7.9	-1.3	-2.9	-0.5	7.8	6.3*	-1.1	2.1
O=C(OCc1ccccc1)c1cccnc1Cl	-4.5	11.2	3.3	-8.2	-7.1	2.9	/	/
Cc1cc(C)cc(NC(=O)N2CCNC(=O)C2CC(=O)Nc2cc(Cl)ccc2Cl)c1 (centres undefined)	-0.1	-4.0	8.8	/	0.6	10.2*	8.0*	1.1
CCCN1CCC(=O)N(CCSc2ccccc2)CC1	-3.2	-0.8	-1.0	/	7.5	2.1	/	/
COc1ccccc1CNC(=O)CSc1nnc2ccc(-c3cccnc3)nn12	1.8	6.6	-18.8	0.1	5.5	12.9*	16.8*	-1.4	GFP quench dose=>67.6
COc1ccc(CCC(=O)NCCc2nc3ccccc3[nH]2)cc1	-1.4	-1.2	-1.7	-2.6	0.2	6.0*	-1.7	-1.0
COC(=O)c1ccc(Cn2nc(-c3ccc(C)cc3)ccc2=O)cc1	-2.9	-6.2	-3.6	/	-47.9	0.5	/	/
Cc1cc(NC(=O)CSc2ccccc2)no1	15.7	16.0	-0.5	-0.9	18.6	-1.9	/	/
COC(=O)c1ccc(CSc2nnc(-c3ccncc3)o2)o1	-2.3	22.1	-6.1	-8.8	1.0	19.4*	38.7*	-1.4	GFP quench dose=>67.5
CCOc1cc(/C=N/NC(=O)c2ccccn2)ccc1OC(=O)c1cccs1	17.6	-0.7	-5.7	/	23.0	2.4	/	/
Cn1cc(SCC(=O)Nc2nc3ccccc3s2)c2ccccc21	98.1*	-5.6	4.1	1.8	-24.0	7.0*	-2.1	2.1
CC(=O)c1ccc(OCC(O)CN2CCN(c3ccccn3)CC2)cc1 (centres undefined)	-15.4	-2.4	7.1	1.7	-8.9	9.3*	-1.2	0.3
COc1cc(C(=O)N2CCC2(C)C(=O)NC(C)C)cc(OC)c1OC (centres undefined)	/	/	/	/	/	-4.2	/	/
Fc1ccc(NC(=S)NCCc2ccccn2)cc1	51.7	6.2	7.7	-2.4	0.5	-4.6	/	/
COc1ccc(-c2nc(CSCC(=O)NC3CCCc4ccccc43)c(C)o2)cc1OC (centres undefined)	/	6.1	-0.1	-0.6	-9.8	0.6	/	/
Cc1ccccc1C(=O)NNC(=O)Cc1ccccc1	-0.1	-2.3	-1.4	6.6	-2.7	9.3*	-1.1	1.4
CCC(C)[C@@H](CN)NCC1(c2ccccc2)CC1 (some centres undefined)	-0.2	/	-6.1	/	9.2	-1.2	/	/
CCCn1c2ccccc2c2nnc(SCc3[nH]c(=O)[nH]c3C(=O)CCCCC(=O)OCC)nc21	/	26.9	-5.4	2.5	2.5	51.6*	55.7*	0.0	GFP quench dose=>67.5
CCc1nnc(NC(=O)CSc2nnc(CNC(=O)c3cc(OC)c(OC)c(OC)c3)o2)s1	-1.1	14.3	-3.5	0.6	10.1	8.2*	-1.3	0.1
CC(C)(C)OC(=O)N1CCC(c2c(C(=O)N3CCN(C(=O)c4ccco4)CC3)cnn2-c2ccc(F)cc2F)CC1	-9.7	-2.8	-12.4	/	3.2	3.7	/	/
COc1ccc(-c2nc3ccccn3c2NC2CCCCC2)cc1SC1CCCCC1	0.5	/	26.3	/	12.6	1.5	/	/
O=C(CSc1nnc(-c2cccnc2)n1Cc1ccco1)c1ccccc1	74.1	15.4	-22.0	-1.1	12.2	-2.5	/	/
O=C(NCCCn1ccnc1)C(=O)NCC(c1cccnc1)N1CCN(c2ccc(F)cc2)CC1 (centres undefined)	67.7	18.9	-0.3	-5.7	21.9	3.3	/	/
CC1CCCCN1c1ncnc(N)c1[N+](=O)[O-] (centres undefined)	/	17.8	10.1	-4.3	-8.8	7.2*	-0.2	-0.1
SMILES	ALR inh	SUMO HTRF inh	UBC13 polyUb	RBBP9 inh	PREPL inh	Rin1 Abl inh	Rin1 Abl conf	GFP quencher	others
COc1cc(OC)cc(-c2oc(=O)c3cc(OC)c(OC)cc3c2C#CCCO)c1	1.9	/	?	/	4.7	29.5*	76.0*	-1.1
O=C(CN(Cc1ccccc1Cl)C(=O)c1csnn1)NC1CCCC1	0.1	-17.0	8.3	/	-7.3	1.2	/	/
CCOC(=O)c1ccc(NC(=O)CSc2nnc(CNC(=O)c3ccccc3F)o2)cc1	70.0	3.1	-3.4	-11.4	17.0	-2.6	/	/
CCOC(=O)CN1C(=O)NC2NC(=O)NC21 (centres undefined)	-5.2	-17.7	-0.2	1.3	0.1	14.1*	18.3*	-0.1	GFP quench dose=>67.5
CN(C(=O)CSc1ncnc2sc3c(c12)CCCC3)C1CCS(=O)(=O)C1 (centres undefined)	-2.5	/	17.7	/	19.6	-9.1	/	/
Oc1ccc(/C=N/Nc2cccc(Cl)n2)c(O)c1	/	-12.9	2.4	/	8.0	8.1*	2.4	0.8
CSCCC(NC(=O)c1ccccc1C)C(=O)O (centres undefined)	2.8	-7.4	2.7	-2.0	10.2	0.8	/	/
COc1cccc(NC2C=CS(=O)(=O)C2)c1 (centres undefined)	/	4.1	-0.8	8.9	-0.2	-2.4	/	/
CC(=O)Nc1cccc(NC(=O)c2ccco2)c1	-15.1	6.9	-3.3	-8.4	6.6	-4.7	/	/
COC(=O)c1cc(O)c(O)c(O)c1	96.2*	-4.1	14.0	0.8	10.4	18.5*	16.6*	4.1
CC1=NN(c2ccc(C(=O)O)c(N)c2)C(=O)C1	-20.3	79.4*	-42.1	5.6	10.6	11.9*	7.1*	-0.3
O=C1C=C(N2CCOCC2)c2cccc3cccc1c23	/	/	/	/	/	16.2*	-15.0	1.2
CCN(C(=O)COC(=O)C1CCN(S(=O)(=O)c2ccc(C)c(C)c2)CC1)C1CCCCC1	/	/	-1.6	/	14.3	0.1	/	/
C=CCn1c(-c2ccc(Cl)cc2)cnc1SC(C)C(=O)NC(N)=O (centres undefined)	10.7	1.6	-0.6	-5.9	-21.9	-4.8	/	/
CCOC(=O)c1ccc(CNC(=O)C(Cc2c[nH]c3ccccc23)NC(C)=O)o1 (centres undefined)	-4.6	-1.5	2.8	-2.5	22.5	8.1*	2.3	-0.6
O=C(CN1C(=O)CSc2cc(S(=O)(=O)N3CCCCCC3)ccc21)NCCc1ccccc1	-0.8	1.0	-14.3	-8.6	14.0	6.1*	-2.2	-0.4
O=S(=O)(c1ccc(NCc2ccccc2)cc1)N1CCOCC1	12.1	12.3	0.0	/	9.0	0.5	/	/
C=CCC(=O)N1CCCC(C(=O)c2ccc(Cl)cc2)C1 (centres undefined)	/	-0.7	-0.8	/	-3.6	6.9*	-0.3	-0.4
COc1ccc(Nc2nc3cc(-c4ccccc4C)sc3c(=O)n2C)cc1OC	/	/	/	/	/	-2.7	/	/
